Reference: ChEMBL document CHEMBL1144203, “Synthesis and antiviral evaluation of acyclic azanucleosides developed from sulfanilamide as a lead structure” (Bioorg Med Chem, 2008)
Activity calls are given as the source filed them. The calls are words filed in the database; no cut-off is given here.

Columns and labels:
[1] = system: Human respirovirus 3; assay: Antiviral activity against Parainfluenza 3 virus infected in Vero cells assessed as inhibition of virus-induced cytopathic effect at 100 uM by MTS assay; format: functional, organism-based
Method in brief: (§1)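 Vero cell monolayers were infected with the virus in cell-based CPE assays. EC50 is the concentration giving 50% inhibition of virus-induced cytopathic effect, scored visually or by MTS formazan colorimetric cell-viability read-out. The highest concentration tested was 100 μM for most compounds and lower for a few.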

[2] = system: Punta Toro virus; assay: Antiviral activity against Punta Toro virus infected in Vero cells assessed as inhibition of virus-induced cytopathic effect at 100 uM by MTS assay; format: functional, organism-based; method in brief: as §1
[3] = system: Feline coronavirus; assay: Antiviral activity against feline coronavirus infected in CRFK cells assessed as inhibition of virus-induced cytopathic effect at 100 uM by MTS assay; format: functional, organism-based
[4] = system: Human alphaherpesvirus 1; assay: Antiviral activity against HSV1 virus infected in HEL cells assessed as inhibition of virus-induced cytopathic effect at 100 uM by MTS assay; format: functional, organism-based
[5] = system: Respiratory syncytial virus; assay: Antiviral activity against respiratory syncytial virus infected in HeLa cells assessed as inhibition of virus-induced cytopathic effect at 100 uM by MTS assay; format: functional, organism-based
Method in brief: (§2)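 HeLa cells were infected with the virus, and compounds were tested up to 100 μM. EC50 is the concentration that halves virus-induced cytopathic effect, read by visual CPE scoring or by MTS formazan colorimetric viability measurement.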

[6] = system: HeLa; assay: Cytotoxicity against human HeLa cells assessed as decrease in cell viability upto 100 uM by MTS assay; format: functional, cell-based
Method in brief: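 Uninfected HeLa host cells were tested up to 100 μM. CC50 is the concentration causing a 50% drop in cell viability by colorimetric formazan-based MTS assay. Alternatively, MCC is the minimal concentration giving microscopically detectable alteration of normal cell morphology.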

[7] = system: HEL; assay: Cytotoxicity against HEL cells assessed as decrease in cell viability upto 100 uM by MTS assay; format: cell-based; conditions: human
[8] = system: Mammalian orthoreovirus 1; assay: Antiviral activity against Reovirus1 infected in Vero cells assessed as inhibition of virus-induced cytopathic effect at 100 uM by MTS assay; format: functional, organism-based; method in brief: as §1
[9] = system: MDCK; assay: Cytotoxicity against MDCK cells assessed as decrease in cell viability upto 100 uM by MTS assay; format: cell-based, Canis lupus familiaris; conditions: dog
[10] = system: Coxsackievirus B4; assay: Antiviral activity against Coxsackievirus B4 infected in Vero cells assessed as inhibition of virus-induced cytopathic effect at 100 uM by MTS assay; format: functional, organism-based; method in brief: as §1
[11] = Cytotoxicity against CRFK cells assessed as decrease in cell viability upto 100 uM by MTS assay; format: cell-based, Felis catus; conditions: cat
[12] = system: Sindbis virus; assay: Antiviral activity against Sindbis virus infected in Vero cells assessed as inhibition of virus-induced cytopathic effect at 100 uM by MTS assay; format: functional, organism-based; method in brief: as §1
[13] = system: Felid alphaherpesvirus 1; assay: Antiviral activity against feline herpes virus infected in CRFK cells assessed as inhibition of virus-induced cytopathic effect at 100 uM by MTS assay; format: functional, organism-based
[14] = system: Coxsackievirus B4; assay: Antiviral activity against Coxsackievirus B4 infected in HeLa cells assessed as inhibition of virus-induced cytopathic effect at 100 uM by MTS assay; format: functional, organism-based; method in brief: as §2
[15] = system: Human alphaherpesvirus 2; assay: Antiviral activity against HSV2 virus infected in HEL cells assessed as inhibition of virus-induced cytopathic effect at 100 uM by MTS assay; format: functional, organism-based

| Structure (SMILES) | Activity [1] | Activity [2] | Activity [3] | Activity [4] | Activity [5] | Activity [6] | Activity [7] | Activity [8] | Activity [9] | Activity [10] | Activity [11] | Activity [12] | Activity [13] | Activity [14] | Activity [15] |
| --- | --- | --- | --- | --- | --- | --- | --- | --- | --- | --- | --- | --- | --- | --- | --- |
| CC(=O)Nc1ccc(S(=O)(=O)N(CCOC(=O)C(C)(C)C)Cn2cc(F)c(=O)[nH]c2=O)cc1 | inactive | inactive | inactive | inactive | inactive | inactive | Not Active | inactive | Not Active | inactive | Not Active | inactive | inactive | inactive | inactive |
| CC(C)(C)C(=O)OCCN(Cn1ccc(=O)[nH]c1=O)S(=O)(=O)c1cccc(N)c1 | inactive | inactive | inactive | inactive | inactive | inactive | Not Active | inactive | Not Active | inactive | Not Active | inactive | inactive | inactive | inactive |
| CC(C)(C)C(=O)OCCN(Cn1cc(F)c(=O)[nH]c1=O)S(=O)(=O)c1cccc(N)c1 | inactive | inactive | inactive | inactive | inactive | inactive | Not Active | inactive | Not Active | inactive | Not Active | inactive | inactive | inactive | inactive |
| Cc1cn(CN(CCO)S(=O)(=O)c2ccc(N)cc2)c(=O)[nH]c1=O | inactive | inactive | inactive | inactive | inactive | inactive | Not Active | inactive | Not Active | inactive | Not Active | inactive | inactive | inactive | inactive |
| CC(C)(C)C(=O)OCCN(Cn1cc(F)c(=O)[nH]c1=O)S(=O)(=O)c1ccccc1N | inactive | inactive | inactive | inactive | inactive | inactive | Not Active | inactive | Not Active | inactive | Not Active | inactive | inactive | inactive | inactive |
| Cc1cn(CN(CCOC(=O)C(C)(C)C)S(=O)(=O)c2cccc(N)c2)c(=O)[nH]c1=O | inactive | inactive | inactive | inactive | inactive | inactive | Not Active | inactive | Not Active | inactive | Not Active | inactive | inactive | inactive | inactive |
| Cc1cn(CN(CCOC(=O)C(C)(C)C)S(=O)(=O)c2cccc([N+](=O)[O-])c2)c(=O)[nH]c1=O | inactive | inactive | inactive | inactive | inactive | inactive | Not Active | inactive | Not Active | inactive | Not Active | inactive | inactive | inactive | inactive |
| CC(C)(C)C(=O)OCCN(Cn1ccc(=O)[nH]c1=O)S(=O)(=O)c1cccc([N+](=O)[O-])c1 | inactive | inactive | inactive | inactive | inactive | inactive | Not Active | inactive | Not Active | inactive | Not Active | inactive | inactive | inactive | inactive |
| CC(C)(C)C(=O)OCCN(Cn1ccc(=O)[nH]c1=O)S(=O)(=O)c1ccccc1[N+](=O)[O-] | inactive | inactive | inactive | inactive | inactive | inactive | Not Active | inactive | Not Active | inactive | Not Active | inactive | inactive | inactive | inactive |
| Cc1cn(CN(CCO)S(=O)(=O)c2cccc(N)c2)c(=O)[nH]c1=O | inactive | inactive | inactive | inactive | inactive | inactive | Not Active | inactive | Not Active | inactive | Not Active | inactive | inactive | inactive | inactive |
| CC(C)(C)C(=O)OCCN(Cn1ccc(=O)[nH]c1=O)S(=O)(=O)c1ccc(N)cc1 | inactive | inactive | inactive | inactive | inactive | inactive | Not Active | inactive | Not Active | inactive | Not Active | inactive | inactive | inactive | inactive |
| CC(=O)Nc1ccc(S(=O)(=O)N(CCO)Cn2cc(C)c(=O)[nH]c2=O)cc1 | inactive | inactive | inactive | inactive | inactive | inactive | Not Active | inactive | Not Active | inactive | Not Active | inactive | inactive | inactive | inactive |
| Cc1cn(CN(CCOC(=O)C(C)(C)C)S(=O)(=O)c2ccc(N)cc2)c(=O)[nH]c1=O | inactive | inactive | inactive | inactive | inactive | inactive | Not Active | inactive | Not Active | inactive | Not Active | inactive | inactive | inactive | inactive |
| Cc1cn(CN(CCO)S(=O)(=O)c2ccccc2N)c(=O)[nH]c1=O | inactive | inactive | inactive | inactive | inactive | inactive | Not Active | inactive | Not Active | inactive | Not Active | inactive | inactive | inactive | inactive |
